Assay results as given in ChEMBL document CHEMBL1157640, “Exploration of inhibitors for diaminopimelate aminotransferase” (Bioorg Med Chem, 2010).
pIC50: −log10 of the molar value. Active and inactive are the calls of the source. The calls are words filed in the database; no cut-off is given here.

Key:
[1] = molecular target: LL-diaminopimelate aminotransferase, chloroplastic (Arabidopsis thaliana, UniProt Q93ZN9); test: Inhibition of Arabidopsis thaliana LL-DAP-AT expressed in Escherichia coli by aminobenzaldehyde-based assay; conditions: for pIC50: read-out: IC50
Method in brief: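 His6-tagged A. thaliana LL-DAP-AT (0.0043 mg/mL final) in 1 mL cuvettes with 100 mM HEPES-KOH pH 7.6, 8.5 mM 2-OG, 7 mM OAB and 2.0 mM LL-DAP. Inhibitor at 5–200 µM final, added in 50 µL DMSO. A440 followed for 200 min, read every 2 min.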

[2] = molecular target: LL-diaminopimelate aminotransferase, chloroplastic (Arabidopsis thaliana) (UniProt Q93ZN9); test: Inhibition of Arabidopsis thaliana LL-DAP-AT expressed in Escherichia coli at 10 uM by aminobenzaldehyde-based assay
Method in brief: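 Robotic 96-well screen against C-terminal His6-tagged A. thaliana LL-DAP-AT (0.0043 mg/mL final) in 100 mM HEPES-KOH pH 7.6, with 8.5 mM 2-oxoglutarate, 7 mM OAB and 2.0 mM LL-DAP final. Inhibitor 10 µM final in DMSO, assuming MW 500. Absorbance at 440 nm read in triplicate before enzyme addition and after 3 h at room temperature. Activity taken relative to no-inhibitor wells; no-enzyme wells served as blank.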

[3] = molecular target: LL-diaminopimelate aminotransferase, chloroplastic (Arabidopsis thaliana) (UniProt Q93ZN9); test: Inhibition of Arabidopsis thaliana LL-DAP-AT expressed in Escherichia coli assessed as time independent type of inhibition by aminobenzaldehyde-based assay
Method in brief: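 Enzyme (100 µL) and inhibitor (50 µL) were preincubated for six different times, then added to 850 µL of OAB-coupled substrate buffer. Inhibitor level was chosen from the IC50. A440 recorded as in the IC50 assay, with positive and no-enzyme controls. Time independence was judged by whether percent inhibition changed with preincubation time.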

Salmonella typhimurium = test: Antimicrobial activity against Salmonella Typhimurium ATCC 23564 at <200 ug/mL; type: functional, organism-based; conditions: Salmonella enterica subsp. enterica serovar Typhimurium
Method in brief: (§1)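 Soft agar overlay (0.75% w/v) seeded with 1% overnight culture of indicator strain, poured over 1.5% w/v solid agar; LB medium for Gram-negative, M17 for Gram-positive. 10 µL of test solution spotted and air-dried, with solvent controls (acetonitrile or methanol). Incubated overnight, 37 °C Gram-negative, 30 °C Gram-positive; scored for growth-inhibition halos.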

Staphylococcus aureus = test: Antimicrobial activity against Staphylococcus aureus ATCC 25923 at <200 ug/mL; type: functional, organism-based; method in brief: as §1
Carnobacterium divergens = test: Antimicrobial activity against Carnobacterium divergens LV13 at <200 ug/mL; type: functional, organism-based; method in brief: as §1
Pseudomonas aeruginosa = test: Antimicrobial activity against Pseudomonas aeruginosa ATCC 15442 at <200 ug/mL; type: functional, organism-based; method in brief: as §1
Escherichia coli = test: Antimicrobial activity against Escherichia coli DH5alpha at <200 ug/mL; type: functional, organism-based; method in brief: as §1
[4] = molecular target: LL-diaminopimelate aminotransferase, chloroplastic (Arabidopsis thaliana) (UniProt Q93ZN9); test: Inhibition of Arabidopsis thaliana LL-DAP-AT expressed in Escherichia coli assessed as time dependent type of inhibition by aminobenzaldehyde-based assay
Method in brief: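 Recombinant C-terminal His6-tagged enzyme (0.043 mg/mL, 100 µL) preincubated with 50 µL inhibitor (stock chosen from IC50 measurements) for six different times. Mixture then added to 850 µL substrate buffer: 100 mM HEPES-KOH pH 7.6, 2-oxoglutarate, 2-aminobenzaldehyde, racemic DAP. Absorbance at 440 nm recorded for 200 min. Percentage inhibition compared across preincubation times; no-inhibitor and no-enzyme controls included.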

Chain of LL-diaminopimelate aminotransferase, chloroplastic (Q93ZN9 whole entry): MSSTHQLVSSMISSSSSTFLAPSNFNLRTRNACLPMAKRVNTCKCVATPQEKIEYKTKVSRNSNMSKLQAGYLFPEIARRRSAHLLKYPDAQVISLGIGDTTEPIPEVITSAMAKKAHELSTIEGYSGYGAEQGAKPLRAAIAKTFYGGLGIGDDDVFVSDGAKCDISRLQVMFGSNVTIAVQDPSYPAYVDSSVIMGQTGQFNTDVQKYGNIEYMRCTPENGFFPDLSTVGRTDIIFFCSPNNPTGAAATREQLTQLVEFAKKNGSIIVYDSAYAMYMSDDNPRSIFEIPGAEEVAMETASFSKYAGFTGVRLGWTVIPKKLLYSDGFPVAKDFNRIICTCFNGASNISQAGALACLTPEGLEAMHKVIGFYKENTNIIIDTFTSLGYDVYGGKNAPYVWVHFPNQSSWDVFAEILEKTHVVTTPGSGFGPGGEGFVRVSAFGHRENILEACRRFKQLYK
Chain of LL-diaminopimelate aminotransferase, chloroplastic (Arabidopsis thaliana) (Q93ZN9 whole entry): as above

| SMILES | pIC50 [1] | inhibition [2] [%] | further results |
| --- | --- | --- | --- |
| COc1ccc(/C=C2\SC(=S)NC2=O)cc1 | 3.85 | – | – |
| C=C(C)COc1ccc2c(c1)oc(=O)c1cc(OC)ccc12 | < 3.70 | 25 | – |
| NN1C(=O)/C(=C/c2ccccc2)SC1=S | – | – | IC50 [1]: Not Active |
| COc1ccc(/C=C2/C=C(c3ccccc3)OC2=O)c(OC)c1 | 3.80 | 14 | – |
| Cc1ccc(S(=O)(=O)N2C(=O)/C(=C3\SC(=S)NC3=O)c3ccccc32)cc1 | 4.15 | 25 | – |
| O=C(Cn1c(/C=C2/C(=O)NC(=O)N(c3cccc(F)c3)C2=O)cc2ccccc21)Nc1ccccc1 | 4.28 | 18 | – |
| O=C1OC(c2ccccc2)=C/C1=N\Nc1ccccc1C(=O)O | 4.41 | 16 | inhibition [3]: Active; inhibition (Salmonella typhimurium): inactive; inhibition (Staphylococcus aureus): inactive; inhibition (Carnobacterium divergens): inactive; inhibition (Pseudomonas aeruginosa): inactive; inhibition (Escherichia coli): inactive |
| Cc1ccc(OCCn2c(C=C3C(=O)NC(=O)NC3=O)cc3ccccc32)cc1C | 4.00 | 28 | – |
| COc1ccc(N2C(=O)NC(=O)/C(=C/c3ccc(-c4cccc(Cl)c4)o3)C2=O)cc1 | 4.38 | 20 | – |
| N=C1NC(=O)/C(=C/c2ccc(-c3ccc([N+](=O)[O-])cc3Br)o2)S1 | 4.07 | 13 | – |
| Cc1ccc(NC(=O)/C(C#N)=C/c2ccc(N(C)C)o2)cc1C | < 3.70 | 14 | – |
| CN(C)c1ccc(/C=C2\SC(=S)NC2=O)cc1 | 3.90 | – | – |
| CCOC(=O)C1=C(Nc2ccc([N+](=O)[O-])cc2)S/C(=C\c2ccc(N(C)C)cc2)C1=O | 3.85 | 19 | – |
| CCN1C(=O)/C(=C/c2ccc(OC)cc2)SC1=S | < 3.70 | – | – |
| C=CCN1C(=O)NC(=O)/C(=C/c2ccc(-c3ccc(C(=O)OCC)cc3)o2)C1=O | < 3.70 | 16 | – |
| O=C(Cn1c(/C=C2/C(=O)NC(=S)N(c3ccccc3)C2=O)cc2ccccc21)Nc1ccccc1 | 4.48 | 45 | inhibition [4]: Active |
| O=C1NC(=S)S/C1=C\c1cccc2ccccc12 | – | – | IC50 [1]: Not Active |
| O=C1/C(=C/c2cn(-c3ccccc3)nc2-c2cccs2)SC(=S)N1C1CCS(=O)(=O)C1 (stereo unspecified) | 3.93 | 13 | – |
| C=CCN1C(=O)/C(=C2/C(=O)N(S(=O)(=O)c3ccc(OC)cc3)c3ccccc32)SC1=S | 3.71 | 18 | – |
| NN1C(=O)/C(=C/c2ccc(Cl)cc2)SC1=S | – | – | IC50 [1]: Not Active |
| CC(=O)NN1C(=O)/C(=C/c2ccc(Cl)cc2)SC1=S | – | – | IC50 [1]: Not Active |
| COc1ccc(OC)c(Nc2nc3ccccc3nc2NS(=O)(=O)c2cccc([N+](=O)[O-])c2)c1 | 3.82 | 13 | – |

| SMILES | pIC50 [1] | inhibition [2] [%] | further results |
| --- | --- | --- | --- |
| Cc1ccc(C2=NC(=O)/C(=C/c3cc4c(cc3Br)OCO4)S2)cc1 | 3.89 | 13 | – |
| C=CCN1C(=O)/C(=C\c2cc3ccccc3n2Cc2ccc([N+](=O)[O-])cc2)C(=O)NC1=S | 4.16 | 33 | – |
| C/C(=N\NC(=O)c1cc(C2CC2)n[nH]1)c1ccc(C)cc1 | < 3.70 | 14 | – |
| CCN1C(=O)/C(=C/c2ccccc2)SC1=S | < 3.70 | – | – |
| O=C(N/N=C/c1ccc(F)cc1)c1cc(-c2ccc3ccccc3c2)n[nH]1 | 3.79 | 14 | – |
| NNC(=O)c1cc2ccccc2cc1NS(=O)(=O)c1ccccc1 | 5.30 | 33 | inhibition (Salmonella typhimurium): inactive; inhibition (Staphylococcus aureus): inactive; inhibition (Carnobacterium divergens): inactive; inhibition (Pseudomonas aeruginosa): inactive; inhibition (Escherichia coli): inactive |
| O=C1NC(=S)S/C1=C\c1ccccc1O | < 3.70 | – | – |
| CC(=O)/N=C1\NC(=O)/C(=C/c2ccc(-c3ccc([N+](=O)[O-])cc3)o2)S1 | 4.11 | 52 | – |
| COc1ccc(C=C2C(=O)NC(=S)NC2=O)cc1OCc1ccccc1Cl | 3.92 | 48 | – |
| CC(=O)NN1C(=O)/C(=C/c2ccc(-c3ccc([N+](=O)[O-])cc3)o2)SC1=S | 4.14 | – | – |
| CCN1C(=O)/C(=C/c2cc(Cc3ccccc3Cl)ccc2O)SC1=S | 4.34 | 13 | inhibition [3]: Active |
| O=C1NC(=S)S/C1=C\c1ccccc1[N+](=O)[O-] | – | – | IC50 [1]: Not Active |
| CCN1C(=O)/C(=C/c2cccc3ccccc23)SC1=S | 3.70 | – | – |
| CN1C(=O)C(=Cc2cccn2-c2cccc([N+](=O)[O-])c2)C(=O)N(C)C1=O | < 3.70 | 13 | – |
| Cc1cc(C=C2C(=O)NC(=S)NC2=O)c(C)n1C | 4.60 | 15 | inhibition [3]: Active; inhibition (Salmonella typhimurium): inactive; inhibition (Staphylococcus aureus): inactive; inhibition (Carnobacterium divergens): inactive; inhibition (Pseudomonas aeruginosa): inactive; inhibition (Escherichia coli): inactive |
| Cc1ccc(N2C(=O)/C(=C\c3cc4ccccc4n3CC(=O)O)C(=O)N(C)C2=O)cc1 | 4.43 | 17 | – |
| CCOC(=O)C1=C(Nc2ccc(OC)cc2)S/C(=C\c2ccc(N(C)C)cc2)C1=O | < 3.70 | 22 | – |
| O=C(N/N=C/c1ccc(O)cc1O)c1[nH]c2ccc([N+](=O)[O-])cc2c1-c1ccccc1 | 4.35 | 15 | – |
| COc1ccc(/C=C2\SC(=S)N(NC(C)=O)C2=O)cc1 | < 3.70 | – | – |
| CN1C(=O)/C(=C/c2cc3ccccc3n2CC(=O)O)C(=O)N(c2ccc(Cl)cc2)C1=O | 4.19 | 14 | – |
| CC(=O)c1ccc(Nc2nc(-c3cc4ccccc4oc3=O)cs2)cc1 | < 3.70 | 16 | – |
| O/C(=C\c1nc2ccccc2nc1O)c1cccs1 | 4.51 | 15 | – |

| SMILES | pIC50 [1] | inhibition [2] [%] | further results |
| --- | --- | --- | --- |
| O=C1NC(=S)N(c2cccc(Br)c2)C(=O)/C1=C\c1ccco1 | < 3.70 | 17 | – |
| COc1ccc(/C=C2\SC(=S)N(N)C2=O)cc1 | 3.81 | – | – |
| Cc1c(C(=O)NC(=S)Nc2ccc3oc(-c4ccccc4Cl)nc3c2)oc2ccccc12 | 4.08 | 19 | – |
| COc1cc(-c2nnc(SCC(=O)c3ccc(F)cc3)n2-c2ccccc2)cc(OC)c1OC | < 3.70 | 14 | – |
| C=CCN1C(=O)/C(=C\c2cc3ccccc3n2C)C(=O)NC1=S | 4.12 | 35 | – |
| Cc1ccsc1/C=C1\SC(=S)N(C(C)c2ccccc2)C1=O (stereo unspecified) | 3.90 | 13 | – |
| Cc1nc(C)c(C(=O)/C=C2/Nc3ccccc3NC2=O)s1 | 4.25 | 18 | – |
| Cc1[nH]n(-c2ccccc2)c(=O)c1C=C1C(=O)N(C)C(=O)N(C)C1=O | 4.35 | 20 | inhibition [3]: Active |
| COc1ccc(/C=C2\SC(=S)NC2=O)cc1I | 3.74 | 29 | – |
| COc1ccccc1N1C(=O)/C(=C\c2cc3ccccc3n2Cc2ccccc2)C(=O)NC1=S | 4.21 | 20 | – |
| O=C1OC(c2ccccc2Cl)=N/C1=C/c1ccc(OC(=O)c2ccccc2Cl)c(O)c1 | 4.09 | 30 | – |
| CC(=O)NN1C(=O)/C(=C/c2ccccc2)SC1=S | – | – | IC50 [1]: Not Active |
| N/C(=N\[N+](=O)[O-])N/N=C\c1ccc(-c2cccc([N+](=O)[O-])c2)o1 | < 3.70 | 13 | – |
| COc1cc(OC)c(OC)cc1/C=N/n1c(S)nnc1-c1ccc(C)cc1 | < 3.70 | 18 | – |
| Cc1ccsc1/C=C1\SC(=S)N(CC2CCCO2)C1=O (stereo unspecified) | < 3.70 | 14 | – |
| CCN1C(=O)/C(=C/c2ccccc2O)SC1=S | < 3.70 | – | – |
| O=C1NC(=S)S/C1=C\c1ccc(Cl)cc1 | < 3.70 | – | – |
| CCN1C(=O)/C(=C/c2ccc(Cl)cc2)SC1=S | 3.70 | – | – |
| CC(=O)NN1C(=O)/C(=C/c2ccc(Br)o2)SC1=S | 4.39 | 13 | inhibition [3]: Active |
| Cc1ccc(N2C(=O)/C(=C\c3cc4ccccc4[nH]3)C(=O)NC2=S)cc1 | 3.79 | 16 | – |
